# TCR CD3 inh: human TCR-CD3 binding inhibition. TAMRA-labeled TCR probe fluorescence, biochemical. inhibition, % at 9.4 µM. hit rate 0.37% among 360,000; in the data active = inhibition above about 19%;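 also: recombinant mutant TCR 2C K166C tagged with TAMRA read by polarization; 0% = receptor in buffer alone and 100% = receptor with positive control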
# SIAE primary: human SIAE inhibition, primary screen; Q9HAT2; SIAE FP-Rh probe binding, fluorescence polarization; inhibition, % at 9.66 µM; hit rate 0.69% among 370,000;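 active = inhibition above a cutoff: mean of compounds within the control limits plus 3 SD of those, cut at about 17% in these data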;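 also: 0% = plate median of compound wells and 100% = probe without SIAE protein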
# PRMT1 inh: PRMT1 (human) inhibition, primary screen | AID 652257 | inhibition, % at 2.79 µM | recombinant PRMT1, activity-based probe fluorescence polarization | hit rate 1.3% among 370,000 | Q99873;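 active = inhibition above about 21% made by adding two undisclosed values, limit read from the data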
# HTRA1 inhibitor: blocks human HTRA1 serine peptidase; Q92743; recombinant HTRA1, FP-rhodamine activity-based probe, fluorescence polarization; inhibition, % at 5.96 µM; hit rate 0.5% among 340,000; AID 504803; in the data active = inhibition above about 36%;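 also: 0% = enzyme with DMSO and 100% = wells lacking enzyme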
# ABHD4 inh: inhibitors of mouse ABHD4; AID 720543; hit rate 0.54% among 370,000; Q8VD66; purified mABHD4, FP-Rh probe fluorescence polarization; inhibition, % at 8.92 µM;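 active = inhibition exceeding the mean over every tested compound plus 3 SD, cut at about 30% in these data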;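 also: 0% = plate median of compound wells and 100% = S159A mutant with DMSO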
# Target sequence (Q8VD66 whole entry, looked up): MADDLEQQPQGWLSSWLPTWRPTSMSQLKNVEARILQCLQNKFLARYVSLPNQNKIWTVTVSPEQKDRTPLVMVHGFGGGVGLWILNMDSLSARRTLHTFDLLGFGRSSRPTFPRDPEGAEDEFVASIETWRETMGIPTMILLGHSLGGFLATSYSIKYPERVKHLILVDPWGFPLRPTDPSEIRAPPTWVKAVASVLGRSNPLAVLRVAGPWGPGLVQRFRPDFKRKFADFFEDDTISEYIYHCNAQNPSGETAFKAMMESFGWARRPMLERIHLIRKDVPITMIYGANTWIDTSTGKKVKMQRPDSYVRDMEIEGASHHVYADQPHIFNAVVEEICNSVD
#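 Test system: mouse ABHD4 enzyme, wild type. Reagent: FP-Rh fluorescent activity-based probe, added after compound pre-incubation. Timing: pre-incubation 45 min, probe exposure 60 min, at 25 °C. Technique: FP readout, ex 525 nm / em 598 nm. Benchmarks: high control S159A mutant with DMSO, low control median of compound wells.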
# An asterisk follows results filed as active; . = no result given. A selection: hits, their analogues and other compounds. The true share with any hit is near 2.7%.
SMILES,TCR CD3 inh,SIAE primary,PRMT1 inh,HTRA1 inhibitor,ABHD4 inh
O=C(NC1CC1)C(=O)c1c[nH]c2ccccc12,-2,1,0,4,9
Nc1c(C(=O)Nc2nc3ccccc3s2)sc2nc(-c3cccs3)ccc12,.,.,.,-15,.
O=C(CN1CCOCC1)Nc1nc2ccc(Br)cc2s1,-3,5,39*,-9,-4
CCNC(=O)C1(C)CCN(C(=O)c2ccc3c(c2)OCO3)C1 (centres undefined),-3,0,-3,.,-1
COc1ccc(C(CC(=O)c2ccc(C)cc2)Sc2ccccc2N)cc1 (centres undefined),-7,0,24*,-17,-2
CC(C)C[C@H](NC(=O)C1CC1)C(=O)N1CCC[C@H]1C(=O)NCc1ccccc1,2,-2,-3,.,-3
CC1(C)CC(=O)C(C=Nc2ccccc2C(=O)O)=C(O)C1,5,6,2,10,1
COc1ccc(C(=O)Oc2c(CN3CCOCC3)cc(Cl)c3cccnc23)cc1,-3,-4,-1,40*,5
O=C(NCc1ccco1)[C@@H]1CSC2c3ccccc3C(=O)N21 (some centres undefined),10,-3,21*,0,2
CCCCn1c(N)c(N(CC(C)C)C(=O)c2cc(-c3ccc(OC)cc3)nc3ccccc23)c(=O)[nH]c1=O,-7,11,-1,-3,1
C[C@@H]1OC(C2CCCCC2)N(C)[C@H]2C[C@H]3c4cc(-c5ccc6c(c5)OCO6)ccc4CCN3C[C@@H]12 (some centres undefined),.,-2,-3,.,2
CC(=O)NC1Sc2ccccc2N=C1c1ccccc1 (centres undefined),11,0,26*,-12,4
CC[C@]12c3[nH]c4cc(-c5ccco5)ccc4c3CCN1C(=O)[C@@H](CC(=O)NC/C=C(\C)CCC=C(C)C)C[C@@H]2C(=O)N1CCN(C(=O)C2CC2)CC1,-11,-7,23*,-3,1
COC(=O)c1cccc(-c2ccc(C(c3c(C)[nH][nH]c3=O)c3c(C)[nH][nH]c3=O)o2)c1,-3,8,29*,8,3
Cc1cc2nc(CCN(C(=S)NCC3CCCO3)C3CCCC3)[nH]c2cc1C (centres undefined),-3,6,1,-6,10
O=C1C(=Cc2ccco2)CCCC1=Cc1ccco1,11,4,29*,22,-1
CC(CCCN(C)C)C(Cc1ccccc1)c1ccccc1 (centres undefined),0,-7,-6,.,8
O=C(O)c1ccc(Cl)c(NC(=S)NC(=O)c2ccccc2[N+](=O)[O-])c1,9,-4,23*,5,-9
CCOC(=O)Nc1cc(=O)c([N+](=O)[O-])c(N)[nH]1,4,3,0,.,5
O=C(CC1S/C(=N/N=C/c2ccco2)NC1=O)Nc1cccc(Cl)c1Cl (centres undefined),0,7,22*,3,-2
O=C1N=c2ccccc2=C1c1c(O)n(-c2cccc(F)c2)[nH]c1=O,-4,7,21*,3,19
O=C(CCl)Nc1c2c(nn1-c1ccccc1)CSC2,1,3,18,3,5
O=C1NC(=O)C2(Br)Nc3ccc(Br)cc3C(=O)C2N1 (centres undefined),12,-1,3,-6,-8
CCc1nc(C)cn1S(=O)(=O)c1cc(C)c(OC)cc1C,2,-2,0,-1,2
O=S1(=O)N[C@@H](Cc2ccccc2)COc2cc(NC3CC3)ccc21,6,-5,-2,.,-7
SMILES,TCR CD3 inh,SIAE primary,PRMT1 inh,HTRA1 inhibitor,ABHD4 inh
Cc1ccc2[nH]c3c(c2c1)CN(C(=O)CN(C)CC1OCCO1)CC3,2,-2,22*,0,-2
CC(=O)Nc1ccc(OC(=O)CC2SC(=O)NC2=O)cc1 (centres undefined),6,0,-2,4,-1
COc1ccc(-n2c(SCC(=O)Nc3ccccc3OC)nc(O)cc2=O)cc1,2,-4,1,-7,-4
COC(=O)[C@]12C[C@H](CC(=O)NCCC(C)C)C(=O)N(CCC3=CCCCC3)C1=C[C@H](C1CCCC1)O[C@@H]2C,.,-2,4,.,0
CCc1c(C)nc(N2CCN(c3ccc(OC)cc3)CC2)[nH]c1=O,-6,-2,-1,2,4
COc1cccc(-c2cnc3c(c2)C(=O)N([C@H](C)CO)C[C@@H](C)[C@H](CN(C)C(=O)Nc2ccccc2F)O3)c1,-1,-4,2,3,-5
Cc1nnc(SCC2=C(C(=O)O)N3C(=O)C(NC(=O)Cc4ccccc4)C3SC2)s1 (centres undefined),-6,7,25*,-4,1
COc1cccc(N2C(=O)CC(Nc3ccc(N4CCOCC4)cc3)C2=O)c1 (centres undefined),.,.,.,51*,.
O=C(Cc1ccc([N+](=O)[O-])cc1)N1CCN(c2ccc([N+](=O)[O-])cc2)CC1,-1,-1,1,-6,0
O=C(NCCN1CCC(Cc2ccccc2)CC1)C1CCCN(S(=O)(=O)c2ccccc2[N+](=O)[O-])C1 (centres undefined),.,2,3,.,6
CC1CCCN(Cc2c(O)ccc3c2O/C(=C\c2ccco2)C3=O)C1 (centres undefined),6,7,22*,18,13

# From PubChem BioAssay
